Source: ChEMBL document CHEMBL4513216, “Probing the Open Global Health Chemical Diversity Library for Multistage-Active Starting Points for Next-Generation Antimalarials” (ACS Infect Dis, 2020)

Assay: Toxicity liver stage against HepG2, at 10uM
Type: cell-based
Design: test concentration 10 uM, cell line HepG2-A16-CD81EGFP
Conditions: human, HepG2-A16-CD81EGFP cells; read-out: INHIBITION
Procedure, shortened: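 Uninfected HepG2-A16-CD81EGFP cells, 3 × 10^3 per well, 1536-well, plated on prespotted compound at 10 μM final, parasite-free screening media added to match infected plates; puromycin 10 μM positive, DMSO 0.5% negative; run in parallel with 48 h PbLuc assay at 37 °C, 5% CO2; viability by CellTiter-Glo luminescence, normalized to controls.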

| SMILES | cytotoxicity at 10 µM |
| --- | --- |
| CC(C)Oc1ccc(C(=O)Nc2nncs2)cn1 | -7.94% |
| COc1ccc(-c2cc(CC3(NCc4ccc(C)o4)COC3)no2)cc1 | -5.88% |
| COCCN1C(=O)CO[C@H]2CN(S(=O)(=O)c3ccccc3)C[C@H]21 | -0.843% |
| O=C(NCCS(=O)(=O)N1CCN(c2ncccn2)CC1)C1CC1 | -4.15% |
| O=S(=O)(Cc1ccc(F)cc1)N1CCN(CC(O)C2CC2)CC1 (configuration not stated) | 4.77% |
| O=C1CC(NS(=O)(=O)c2ccc(F)c(Cl)c2)CN1 (configuration not stated) | 6.32% |
| COCC1CN(C(=O)Cc2ccccn2)Cc2ncn(C)c21 (configuration not stated) | 1.73% |
| COCC(=O)N1CC[C@H]2C[C@H](c3nnc(C4CC4)o3)O[C@@H]2C1 | 4.85% |
| CC1c2ncc(Cn3cncn3)n2CCN1C(=O)c1cscn1 (configuration not stated) | -17.5% |
| CN1CCN(C[C@@H]2OC[C@H]3CN(Cc4ccncc4)CC[C@H]32)CC1 | 1.96% |
| CS(=O)(=O)N1CCOCC2(CCN(C(=O)c3cnccn3)CC2)C1 | -0.152% |
| CC(C)(C)c1noc(-c2ccnc(-n3cnc(C(=O)O)c3)c2)n1 | 5.41% |
| O=C1CSC(c2ccc3c(c2)OCO3)c2cn[nH]c2N1 (configuration not stated) | 4.29% |
| CNC(=O)c1cc2c(nc1NCC(C)C)CCN(S(=O)(=O)C1CC1)CC2 | -4.88% |
| CCCn1nccc1C(=O)Nc1ncc(C)s1 | 8.05% |
| O=c1c2cc3c(cc2nnn1Cc1cccc(F)c1)OCCO3 | 6.39% |
| CCCc1nc(N(C)Cc2ccco2)c2c(n1)c(C)nn2CC | 16.9% |
| COCCCNC(=O)c1nnsc1-c1ccccc1 | 5.09% |
| Cc1cn[nH]c1C1COCCN1C(=O)c1ccc2c(c1)CCCC2 (configuration not stated) | -0.21% |
| Cc1cc(N2CCCC(O)(CN(C)C(=O)CCN)C2)c2cnccc2n1 (configuration not stated) | -1.49% |
| Cn1cc(C2=NOC(C(=O)NC3(c4ccccc4)CCCC3)C2)cn1 (configuration not stated) | -0.34% |
| Cc1cc(O)cc(C2CCCN2C(=O)c2ccn(C)n2)n1 (configuration not stated) | -2.82% |
| Fc1cccc(CN2CCC(c3noc(-c4ccccn4)n3)CC2)c1F | -12.8% |

| SMILES | cytotoxicity at 10 µM |
| --- | --- |
| Cc1cnc(C2(C)CCN(Cc3cscn3)CC2)s1 | -22.5% |
| Cc1nn(C)c(C)c1-c1cnc(C2CCCN(S(C)(=O)=O)C2)cn1 (configuration not stated) | -11.3% |
| Cc1ccc(CN2CCCC(c3cncc(C)n3)C2)cn1 (configuration not stated) | -9.35% |
| Cc1ncsc1-c1nnc(C2CCN(Cc3cccc(Cl)c3)CC2)o1 | -8.19% |
| CCc1ccc(S(=O)(=O)Nc2ccncc2)s1 | 0.453% |
| CC(CNC(=O)c1cccc(-n2cccn2)n1)Cn1ccnc1 (configuration not stated) | 7.73% |
| CC(C#N)CN(C)C(=O)CCNC(=O)C(C)(C)C (configuration not stated) | 0.843% |
| C=C(C)Cn1cc(C(N)=O)nc1C1CC1 | 14.5% |
| OCCN1CCN(Cc2cn(-c3ccccc3)nn2)CC1 | 1.42% |
| O=C(NC1CCN(C2CC2)CC1)c1cn(-c2ccc(Cl)cc2)nn1 | -2.87% |
| CC(C)N1CCC(NC(=O)NCc2ccccc2)CC1 | 5.89% |
| NS(=O)(=O)CCN1CCN(c2cc(F)ccc2F)CC1 | -14.4% |
| Cc1nnc2n1CCN(CC(=O)NC(C)c1cc3ccccc3o1)C2 (configuration not stated) | -9.79% |
| CC(C)OCCNC1(c2ccc(Cl)cc2)CCOCC1 | 5.5% |
| O=C(NCc1ccccc1Cn1ccnc1)N1CCSCC1 | 3.9% |
| CC(C)N1CCCC(N2CCOC3(CCCC3)C2)C1=O (configuration not stated) | -7.33% |
| O=C(c1cnn(-c2ccccc2)c1)N1CCN(c2cnccn2)CC1 | 5.37% |
| CC(C)C(=O)Nc1cc(C(C)(C)C)nn1-c1ccccn1 | -4.1% |
| CNS(=O)(=O)CCCn1nnc(-c2ccc(F)c(C)c2)n1 | -1.52% |
| Cc1nnc2n1CCN(C(=O)c1cn(-c3ccc(F)cc3)nn1)C2 | -149% |
| Cc1nc(C)n(CC2CCCN2CC(=O)Nc2cccnc2)n1 (configuration not stated) | 2.04% |
| Cc1nn(C)c(C)c1NC(=O)CN1CCCC1c1noc(C(C)C)n1 (configuration not stated) | -1.08% |
| CN(C)S(=O)(=O)Nc1ccc(-n2nccc2C(F)(F)F)cc1 | 5.65% |

| SMILES | cytotoxicity at 10 µM |
| --- | --- |
| CC(=O)N1CCCC1c1cccc(C)c1C (configuration not stated) | 10.8% |
| CS(=O)(=O)CCCC(=O)N1CCN(CC2CC2)c2ccccc21 | -3.2% |
| COc1ccccc1C(C)CC(=O)N1CCCS1(=O)=O (configuration not stated) | -11.6% |
| CCc1ccc(CN(C(=O)CCn2cc(S(N)(=O)=O)cn2)C2CC2)cc1 | 6.37% |
| CN(Cc1cccc(OC(F)(F)F)c1)Cc1cnn(C)c1 | -3.41% |
| COc1ccc2c(ccn2CC(=O)N2CCCC2Cn2cccn2)c1 (configuration not stated) | -0.429% |
| CC(C)N(C(=O)CCc1cccc(F)c1)C1CCOCC1 | -5.21% |
| CC(=O)N(C)Cc1cccc(NC(=O)N(C)CCc2cccs2)c1 | -2.67% |
| CC1(CNC(=O)NCc2ccsc2)CCCS1 (configuration not stated) | 1.82% |
| CC(C)CCNC(=O)c1ccc(-c2ccco2)[nH]c1=O | -9.62% |
| O=C(NC1CCCN(c2ncccn2)C1)c1ccoc1 (configuration not stated) | -4.56% |
| COCCOCC(=O)Nc1ccc(Br)cc1F | -10.5% |
| CCN(CC)C(=O)c1ccc(-c2ccsc2)nc1C | -13.4% |
| CCNc1ncc(CN2C[C@@H](CN3CCC(CO)CC3)[C@@H](CO)C2)cn1 | -6.03% |
| CN(C)C(=O)c1ccc(-c2cccc3c2CCNC3)o1 | -0.537% |
| Cc1nc(C(C)C)sc1C(=O)N1CCN(C2CN3CCC2CC3)CC1 (configuration not stated) | 3.79% |
| CC(C)=CCN1CCN(C(=O)c2cc(C)n[nH]2)[C@H]2CS(=O)(=O)C[C@H]21 | -6.9% |
| Cn1c(CN2CCC(O)CC2)nnc1C1CCCN(c2ccncc2)C1 (configuration not stated) | 9.29% |
| NC(=O)c1ccc(-c2nc3c(c(=O)[nH]2)CCNC3)cc1 | 1.37% |
| CC(C)Oc1ccc(CN2CCN3CCN(C)CC3C2)cc1CO (configuration not stated) | -3.42% |
| O=C(c1cccc(C2CCNC2)c1)N1CCC(c2ncc[nH]2)CC1 (configuration not stated) | -5.03% |
| Cc1c[nH]c(CN2CCN(C)C3(CCC(=O)N(CC4CC4)CC3)C2)n1 (configuration not stated) | -5.54% |
| CN(CC1(CO)CCC1)C(=O)c1cc(COc2ccccc2F)[nH]n1 | 12.1% |

| SMILES | cytotoxicity at 10 µM |
| --- | --- |
| COC[C@H]1CCC[C@H]1Nc1ncnc2c1CCNCC2 | -11.2% |
| CCOc1ccc(C(=O)N2Cc3cnc(CC)nc3C2)o1 | 3.34% |
| CSCCC(=O)N1CCC(c2nccn2Cc2cscn2)CC1 | 1.41% |
| CCC(=O)N1Cc2nnc(C3CCOCC3)n2C(Cc2c[nH]cn2)C1 (configuration not stated) | -11.2% |
| Cc1ccc(C(C(=O)NCCc2nc(C)cc(C)n2)N(C)C)cc1 (configuration not stated) | -1.3% |
| CSCCC1CC(=O)Nc2cc(O)c(C)cc21 (configuration not stated) | 1.97% |
| CCn1ccnc1CNC1CC(=O)N(CCc2cccc(Cl)c2)C1 (configuration not stated) | -127% |
| CC(C1CCN(Cc2ccc(N(C)C)nc2)CC1)N(C)C (configuration not stated) | -1.75% |
| CCN(CCc1nc2cc(C)ccc2[nH]1)C(=O)[C@@H](N)COC | -2.64% |
| Cc1ccc2c(c1)c(CNC(=O)C1CC(=O)N(C3CC3)C1)nn2C (configuration not stated) | -0.502% |
| Cc1nc(CN2CC(Cc3ccccc3)CC2=O)no1 (configuration not stated) | 2.42% |
| CN1CCCN(C[C@@H]2CN(C(=O)CC3CCC3)C[C@@H]2CO)CC1 | -9.11% |
| Cc1ccc2c(c1)c(CNC(=O)C1CCN(C(C)C)CC1)nn2C | -14.8% |
| CC(CC#N)n1ccc(C(F)(F)F)n1 (configuration not stated) | -8.88% |
| CCN(C(C)=O)c1nc(CN2CCCC2Cn2cncn2)cs1 (configuration not stated) | -5.15% |
| CCOc1ccc(Cl)c(C(=O)N2CCN(C(=O)OC)CC2)n1 | -6.33% |
| C=C(C)CN1CCC(NC(=O)c2scnc2C)CC1 | -6.35% |
| Cc1cc(C)n(CC2CCCN2C(=O)c2cn[nH]c2C)n1 (configuration not stated) | -11.6% |
| CC(=O)N(Cc1ncc(C(C)C)o1)C1CCN(CCC#N)C1 (configuration not stated) | -6.39% |
| O=C(NCc1csc(Br)c1)N1CCOCC1 | -7.45% |
| CC(=O)N(Cc1noc(C2CC2)n1)C1CCN(Cc2ccccc2)C1 (configuration not stated) | -5.59% |
| Cc1cc(C(=O)N2CCCN(Cc3nccn3C(C)C)CC2)no1 | -2.72% |
| Cc1noc(C2CCN(C(=O)CCc3ccccn3)CC2)n1 | -3.25% |

| SMILES | cytotoxicity at 10 µM |
| --- | --- |
| Cc1noc2ncc(C(=O)NCC3CCCOC3)cc12 (configuration not stated) | -8.42% |
| Cc1cccnc1NC(=O)N(CCO)Cc1ccsc1 | -11.3% |
| CCOc1cccc2c1OCC(C(=O)NS(=O)(=O)c1c(C)noc1C)=C2 | -12.1% |
| CC(C)c1cnc(CN(C)C2CCN(CCn3cc(C#N)cn3)C2)o1 (configuration not stated) | -4.98% |
| CC1CN(C(=O)c2ccn(-c3cccc(Cl)c3)n2)CCO1 (configuration not stated) | -5.25% |
| COc1c(CNCc2cccc(CS(C)(=O)=O)c2)c(C)nn1C | -5.6% |
| COC(=O)c1cc(C(=O)N2CCCCCC2)n(-c2ccccc2)n1 | -5.33% |
| OC(CN1CCN(Cc2nnc(C3CC3)o2)CC1)c1ccccc1 (configuration not stated) | -6.82% |
| Cc1cnn(CC2CCCN2C(=O)c2cccc(CC#N)c2)c1 (configuration not stated) | -8.62% |
| CC(NCc1ccc(OCC(N)=O)cc1)c1ccc(Cl)c(Cl)c1 (configuration not stated) | -5.25% |
| c1cnc(N2CCCC3(COCCN(CC4CC4)C3)C2)nc1 (configuration not stated) | 3.22% |
| c1ccc(CN2CCC3(CC2)CN(c2ccccn2)CCO3)nc1 | -6.38% |
| CN1CCC2(COCc3cnc(-c4ccccc4)nc32)C1 (configuration not stated) | -1.5% |
| CN1CC(=O)N(c2ccsc2)CC12CCN(S(=O)(=O)C1CC1)C2 (configuration not stated) | -0.298% |
| CCO[C@@H]1CN(Cc2scnc2C)[C@@H]2CCCO[C@@H]21 | -151% |
| Cc1ccc2c(n1)N(CCn1cccn1)CCN(CC1CC1)C2 | 8.83% |
| O=C(Nc1cccnc1)[C@H]1CN(C2CCCC2)C[C@H]2OCC[C@@H]12 | 9.81% |
| CCC(=O)N1CCC2(CCN(Cc3cccc(F)c3)CC2)CC1 | -4.82% |
| COc1ccc(S(=O)(=O)N2Cc3c(CN(C)C)nn(C)c3C2)cc1 | 3.94% |
| CS(=O)(=O)N1C[C@H]2CC[C@@H](C1)N(CCC(=O)NCc1ccccc1F)C2 | -11% |
